Shown are actives, neighbours in structure and some others; about 2.4% of the full set was active somewhere.
HTR5A ag ctr – HTR5A agonism, opioid heterodimer counter-screen | HTR5A agonist assay, luminescence, cell-based | activation, % at 9.3 µM | 340,000 compounds, 0.61% hits | AID 504692; in the data active means activation mostly above about 9.5%, no sharp cut-off; inactive means mostly below about 7.6%;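 further: 0% = cells with vehicle only and 100% = reference agonist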
HTR5A inv ag – counter-screen for OPRM1-OPRD1 inverse agonists: human HTR5A inverse agonism. 340,000 compounds, 0.083% hits. AID 504634. P47898. HTR5A cell line, luminescence. inhibition, % at 9.3 µM; in the data active means inhibition mostly above about 23%, no sharp cut-off; inactive means mostly below about 18%;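 further: 0% = cells with DMSO and 100% = no-cell wells with DMSO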
OPRM1-OPRD1 inv – inverse agonist of human OPRM1-OPRD1 heterodimerization | P35372+P41143 | cell-based MOR-DOR heterodimer luminescence, inverse agonism | inhibition, % at 9.3 µM | 340,000 compounds, 0.21% hits | AID 504357; in the data active means inhibition above about 22%, passing the limit was not always enough;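 further: 0% = cells with DMSO and 100% = wells without cells with DMSO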
MOR-DOR ag – OPRM1-OPRD1 heterodimerization agonism; P35372+P41143; cells, luminescence; activation, % at 9.3 µM; 340,000 compounds, 0.3% hits; AID 504326; in the data active means activation above about 18%;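 further: 0% = vehicle-treated cells and 100% = reference agonist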
MC4R antag cAMP – antagonists of human melanocortin 4 receptor (MC4R). P32245. MC4R-expressing cells, MTII-stimulated cAMP, LANCE TR-FRET. inhibition, % at 6.5 µM. 360,000 compounds, 0.48% hits. AID 540295;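 active means inhibition above its plate's cutoff, the mean of tested wells on that plate plus 3 SD, cut at about 29% in these data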;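 further: 0% = Melanotan II alone and 100% = Melanotan II plus saturating MCL0020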
Target sequence (P32245 whole entry, looked up): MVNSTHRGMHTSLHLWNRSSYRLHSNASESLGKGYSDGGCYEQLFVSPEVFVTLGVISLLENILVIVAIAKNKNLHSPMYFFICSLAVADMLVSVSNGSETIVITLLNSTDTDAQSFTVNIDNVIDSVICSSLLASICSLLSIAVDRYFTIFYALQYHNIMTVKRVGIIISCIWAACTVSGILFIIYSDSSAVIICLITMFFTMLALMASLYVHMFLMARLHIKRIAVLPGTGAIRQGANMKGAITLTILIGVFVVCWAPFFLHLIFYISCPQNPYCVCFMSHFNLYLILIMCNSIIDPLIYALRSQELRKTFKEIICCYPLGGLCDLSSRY
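System – human MC4R-expressing U2OS cells · Also added – Melanotan II · Dosing – one concentration, 6.5 µM nominal · Timing – 30-min compound, 1-h challenge, 1-h detection, room temperature · Measured by – Eu-cAMP/anti-cAMP TR-FRET, emission 671 nm · Replicates – singlicate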
MC4R barr agon – human MC4R agonism via beta-arrestin; U2OS MC4R beta-arrestin complementation, luminescence; percent of melanotan II response, DMSO zero; P32245; activation, % at 8.9 µM; 360,000 compounds, 0.98% hits;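 active means activation above a per-plate cutoff, the mean activation of sample wells on that plate plus 3 SD, cut at about 8% in these data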
U2OS cAMP counter – counter-screen for MC4R antagonists: nonselective cAMP signaling inhibitors | parental U2OS, forskolin cAMP, LANCE TR-FRET | inhibition, % at 6.5 µM | 1,600 compounds, 26% hits | shares compounds with MC4R antag cAMP | AID 602193;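 active means mean inhibition over triplicates above the low-control well mean plus 3 SD, set per campaign, cut at about 13% in these data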;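 further: signal is single emission at 671 nm which falls as cellular cAMP rises; 0% = forskolin-stimulated wells and 100% = buffer without forskolin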
MC4R antag conf – human MC4R cAMP antagonism confirmation | AID 602195 | shares compounds with MC4R antag cAMP | 1,600 compounds, 27% hits | MC4R-expressing cells, MTII-stimulated cAMP, TR-FRET | inhibition, % at 6.5 µM; in the data active means inhibition above about 29%;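 further: 0% = agonist stimulated wells alone and 100% = agonist stimulated wells plus saturating reference antagonist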
Numbers without * were called inactive; x = no result shown.

SMILES	HTR5A ag ctr	HTR5A inv ag	OPRM1-OPRD1 inv	MOR-DOR ag	MC4R antag cAMP	MC4R barr agon	U2OS cAMP counter	MC4R antag conf
COc1ccc(OCC(=O)NNC(=O)Nc2cccc(Cl)c2)cc1	0	-6	9	-2	10	-1	x	x
O=C(CN(c1cccc(C(F)(F)F)c1)S(=O)(=O)c1ccc(Cl)c([N+](=O)[O-])c1)NCc1ccc(F)cc1	4	-11	-55	11	29*	1	18*	57*
Cc1nn(C)c(C)c1CN(C(=O)C1CCC(=O)N(C2CCCCCC2)C1)C(C)C (stereo unspecified)	4	21	13	-3	1	-3	x	x
O=C(N=Nc1c(O)n(Cc2ccccc2)c2ccccc12)c1ccc(O)cc1	-2	8	3	-1	-6	2	x	x
COc1ccc(C(=O)/C=C/C(=O)N(CC(=O)NC2CCCCC2)Cc2cccs2)c(O)c1	-2	7	28	-5	32*	-6	10	23
Cc1ccccc1N1CCN(C2CCCN(C(=O)CN3CCCC3=O)C2)CC1 (stereo unspecified)	5	-12	0	0	31*	0	-2	-4
COc1ccc(NC(=O)CSc2nnc(NC(=O)C3CCC3)s2)cc1	5	-13	3	0	1	0	x	x
COc1ccc(CC(=O)Oc2ccc(F)c(F)c2)cc1S(=O)(=O)N1CCOCC1	-8	9	4	-1	35*	-1	13	18
O=C(CSc1ccccn1)N1CCOCC1	6	18	2	0	29*	1	0	-3
O=C(C1=NN(c2ccccc2)C2C(=O)N(c3ccccc3)C(=O)C12)c1ccccc1 (stereo unspecified)	-2	1	-6	1	10	-1	x	x
COc1ccc(S(=O)(=O)N2CCC(C(=O)NCCC(=O)NCc3cccnc3)CC2)cc1	x	x	x	x	-10	1	x	x
COc1cccc(NCc2ccc([N+](=O)[O-])s2)c1	3	-9	8	-1	0	0	x	x
Cc1nc(C)n(CC(=O)N2CCCC(C(=O)c3cccc4ccccc34)C2)n1 (stereo unspecified)	-3	8	7	-1	6	-3	x	x
COc1cc(-c2cc(NC(C)=O)c3ncc(-c4ccc(C(C)=O)cc4)n3c2)cc(OC)c1OC	x	x	x	x	29*	8.7*	1	12
Clc1ccc(-c2nnc(-c3ccco3)nc2N2CCCCC2)cc1	-4	13	-21	4	29*	-1	0	6
COc1ccc(C2C(C(=O)NCCCN3CCOCC3)c3ccccc3C(=O)N2c2ccc(OC)cc2)cc1 (stereo unspecified)	3	-6	-9	2	3	1	x	x
Cc1ccc(CNC(=O)COC(=O)Cn2nc(C)c([N+](=O)[O-])c2C)cc1	1	-3	11	-2	46*	-1	11	31*
C1CCC(c2nn3c(-c4n[nH]c5c4CCC5)nnc3s2)CC1	1	-3	1	0	-4	-1	x	x
CC(C)(C)c1ccc(-n2nc(C#N)c(Cl)cc2=O)cc1	x	x	x	x	94*	-3	41*	89*
Clc1cccc2c1Sc1ccccc1CC2N1CCNCC1 (stereo unspecified)	5	0	-65	12	1	2	x	x
COc1ccc(Cc2noc(CN3CCN(Cc4cccc(Cl)c4)CC3)n2)cc1OC	0	-1	-14	3	34*	-1	17*	-4
CSc1ccccc1C(=O)Nc1c(C)cccc1C	-5	12	-9	2	32*	2	-2	-11
NNc1nc(-c2ccccc2)c2cc(Br)ccc2n1	-1	4	20	-5	1	-2	x	x
COC(=O)N/N=C\c1ccc(OC/C=C/c2ccccc2)cc1	2	-5	10	-2	9	-1	x	x
COC(=O)CSc1nc2sc3c(c2c(=O)[nH]1)CCC3	3	-3	10	-2	-1	-3	x	x
SMILES	HTR5A ag ctr	HTR5A inv ag	OPRM1-OPRD1 inv	MOR-DOR ag	MC4R antag cAMP	MC4R barr agon	U2OS cAMP counter	MC4R antag conf
Nc1nnc(-c2ccc(Cl)cc2Cl)s1	0	-8	11	-2	30*	-2	2	2
Cc1nc2ccc(NC(=O)c3ccc(Cl)c([N+](=O)[O-])c3)cc2s1	-3	9	-6	1	30*	0	10	20
COc1cc2c(=O)n(CCCC(=O)NCC3CCCO3)c(=O)n(CC(=O)c3ccc(F)cc3)c2cc1OC (stereo unspecified)	2	7	-3	1	30*	0	0	-3
O=C(Nc1ccccc1-c1ccccc1)c1ccc(Cl)c([N+](=O)[O-])c1	2	16	-16	3	56*	0	31*	74*
CCn1cc(C(=O)NC2CCCCCC2)c(=O)c2ccc(C)nc21	-1	4	4	-1	-4	-2	x	x
COc1ccccc1CC(=O)N1CCCC(CCC(=O)NCc2ccccc2F)C1 (stereo unspecified)	-3	-7	9	-2	-4	2	x	x
CC(C)C[C@H](N)c1nnc(S(=O)(=O)Cc2ccc(F)cc2)o1	4	-12	24	-4	43*	-4	23*	36*
COc1ccc(C(NC(=O)C2CCN(CCOc3ccc(F)cc3)CC2)c2cccs2)cc1 (stereo unspecified)	x	x	x	x	4	-2	x	x
COc1ccccc1CN(C)C[C@@H]1OCc2cnnn2CCCC(=O)N([C@@H](C)CO)C[C@H]1C	x	x	x	x	-3	-1	x	x
Cc1coc2cc3oc(=O)c(CC(=O)N(C)CC(=O)O)c(C)c3cc12	-1	5	1	0	29*	1	19*	1
C=CCn1c(=O)c2ccc(C(=O)NCc3ccccc3)cc2n(Cc2ccc(C)cc2)c1=O	-4	13	0	0	26	0	x	x
COc1cccc(NC(=O)CN(C)CC(=O)Nc2ccc(Cl)cc2[N+](=O)[O-])c1	0	0	-23	5	10	2	x	x
O=[N+]([O-])c1ccc2[nH]c(O)c(N=Nc3ccc(F)cc3)c2c1	2	-7	21	-4	12	0	x	x
Cc1cccc(N2C(=O)C(O)=C(C(=O)c3cccs3)C2c2ccccc2)n1 (stereo unspecified)	2	-14	12	-2	30*	-1	6	17
Cc1cnc(NC(=O)c2cc3ccccc3o2)s1	-1	6	13	-3	5	-2	x	x
COc1c(Cl)cnn(-c2ccc(C)cc2)c1=O	-1	1	3	0	34*	-1	12	13
CN(CC(=O)Nc1ccccc1Br)C(=O)c1cc(S(=O)(=O)N(C)C)ccc1N1CCCC1	-1	10	18	-4	3	-1	x	x
CCn1c(CO)nc2c1c(=O)[nH]c(=O)n2Cc1ccccc1	-8	28	35	-8	31*	-2	0	2

Source: PubChem BioAssay (The Scripps Research Institute Molecular Screening Center)
